# Results as given in ChEMBL document CHEMBL4316604, “Discovery of Isaindigotone Derivatives as Novel Bloom's Syndrome Protein (BLM) Helicase Inhibitors That Disrupt the BLM/DNA Interactions and Regulate the Homologous Recombination Repair” (J Med Chem, 2019).
# The source made the active and inactive calls. The calls are words filed in the database; no cut-off is given here.
# Columns and labels:
# [1] = target: T1, RecQ-like DNA helicase BLM (Homo sapiens, UniProt P54132); assay: Inhibition of His-tagged BLM (unknown origin) expressed in Escherichia coli BL21 (DE3) assessed as reduction in BLM helicase unwinding activity at 1 uM using 5'-biotin labeled forked-DNA as substrate after 1 hr by PAGE analysis
# T1 sequence (P54132 whole entry): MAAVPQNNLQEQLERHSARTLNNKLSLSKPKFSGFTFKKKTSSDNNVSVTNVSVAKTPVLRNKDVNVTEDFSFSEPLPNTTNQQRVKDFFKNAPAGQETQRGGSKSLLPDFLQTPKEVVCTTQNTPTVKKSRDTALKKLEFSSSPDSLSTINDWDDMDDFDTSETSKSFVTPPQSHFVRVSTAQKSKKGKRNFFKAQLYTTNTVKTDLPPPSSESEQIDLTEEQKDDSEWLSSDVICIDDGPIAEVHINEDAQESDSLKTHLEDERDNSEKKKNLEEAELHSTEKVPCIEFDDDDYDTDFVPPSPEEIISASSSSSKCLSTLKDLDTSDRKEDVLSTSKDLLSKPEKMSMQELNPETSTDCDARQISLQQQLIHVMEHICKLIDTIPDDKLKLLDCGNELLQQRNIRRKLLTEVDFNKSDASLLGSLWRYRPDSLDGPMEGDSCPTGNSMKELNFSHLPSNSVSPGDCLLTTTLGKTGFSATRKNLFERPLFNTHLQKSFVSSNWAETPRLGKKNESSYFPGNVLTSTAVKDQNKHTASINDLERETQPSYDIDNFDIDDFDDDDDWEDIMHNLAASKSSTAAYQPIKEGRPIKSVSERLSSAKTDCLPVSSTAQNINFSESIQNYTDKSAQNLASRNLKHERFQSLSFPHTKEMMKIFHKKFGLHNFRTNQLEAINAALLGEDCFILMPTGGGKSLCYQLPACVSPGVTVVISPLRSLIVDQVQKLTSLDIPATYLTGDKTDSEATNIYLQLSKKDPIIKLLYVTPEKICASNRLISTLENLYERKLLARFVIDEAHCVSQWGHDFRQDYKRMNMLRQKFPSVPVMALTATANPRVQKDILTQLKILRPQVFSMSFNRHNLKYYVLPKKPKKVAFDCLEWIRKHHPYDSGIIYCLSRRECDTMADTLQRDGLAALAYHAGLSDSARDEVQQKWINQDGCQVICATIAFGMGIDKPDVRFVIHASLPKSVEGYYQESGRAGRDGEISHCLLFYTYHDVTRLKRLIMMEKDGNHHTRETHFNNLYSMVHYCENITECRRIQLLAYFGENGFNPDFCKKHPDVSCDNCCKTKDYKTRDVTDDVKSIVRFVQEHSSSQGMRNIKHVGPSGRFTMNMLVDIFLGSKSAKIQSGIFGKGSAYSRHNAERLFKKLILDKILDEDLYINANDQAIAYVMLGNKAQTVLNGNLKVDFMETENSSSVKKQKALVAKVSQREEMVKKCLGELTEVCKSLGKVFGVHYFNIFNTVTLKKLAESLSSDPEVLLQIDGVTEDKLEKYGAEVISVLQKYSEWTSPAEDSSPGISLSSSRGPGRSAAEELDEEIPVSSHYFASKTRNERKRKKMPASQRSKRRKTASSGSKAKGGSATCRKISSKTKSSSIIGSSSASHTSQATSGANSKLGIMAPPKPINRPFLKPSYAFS
# Procedure, shortened: (§1)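 BLM642-1296 (His-tagged, E. coli BL21(DE3)) preincubated with ligand (1.0, 10, 50 μM; ≤1% DMSO) for 1 h at 4 °C. Reaction: 8 nM annealed 5′-biotin duplex forked DNA, 32 nM BLM, 2 mM ATP, 0.1% BSA, 1 h.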
# [2] = test system: HCT-116; assay: Induction of apoptosis in human HCT116 cells assessed as increase in cleaved caspase 3 expression at 2 uM after 48 hrs by Western blot analysis; type: functional, cell-based
# Procedure, shortened: (§2)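 HCT116 cells treated with ligand (DNA-damage proteins 24 h, apoptosis proteins 48 h), lysed in RIPA at 4 °C. 40 μg protein per lane resolved by SDS-PAGE, blotted to PVDF, probed with damage and apoptosis antibody panels; β-actin loading control; chemiluminescent detection.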
# [3] = target: RecQ-like DNA helicase BLM (Homo sapiens, UniProt P54132, Y995A); assay: Binding affinity to His-tagged BLM Y995A mutant (unknown origin) expressed in Escherichia coli BL21 (DE3) by ITC assay
# RecQ-like DNA helicase BLM (Homo sapiens, UniProt P54132, Y995A), sequence (P54132 whole entry Y995A): as the sequence (P54132 whole entry) above, with Y995A counted along it
# Procedure, shortened: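 ITC at 25 °C in 2 mM MgCl2, 10 mM KH2PO4, pH 7.5: ligand (0.6 mM, syringe) titrated in 10 μL injections, 300 s apart, into BLM642-1296 wild-type or point mutant, or DNA (0.04 mM, cell). His-tagged BLM from E. coli BL21(DE3), induced with […] at 16 °C for 24 h. Heats integrated, fitted to 1:1 model for KD.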
# [4] = target: T1, RecQ-like DNA helicase BLM; assay: Inhibition of BLM in human HCT116 cells assessed as DNA damage by measuring gammaH2AX up to 2 uM after 48 hrs by […]; type: cell-based
# [5] = target: T1, RecQ-like DNA helicase BLM; assay: Inhibition of BLM in human HCT116 cells assessed as induction of RAD51 recruitment to DSB sites on chromosomes at 0.5 to 1 uM after 48 hrs by ChIP assay; type: cell-based
# Procedure, shortened: (§3)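 HCT116 cells co-transfected with HRR(−) reporter DSB model (or chromosomal I-SceI DSBs) and I-SceI; after 24 h given 0–2 μM ligand for 24 h. Crosslinked in 1% formaldehyde, chromatin digested by micrococcal nuclease to 0.2–0.5 kb, IP with anti-BLM or anti-RAD51 (IgG control). qPCR at DSB sites, normalised to untreated; triplicate.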
# [6] = test system: RecQ-like DNA helicase BLM (Homo sapiens), P54132 [E1143A]; assay: Inhibition of His-tagged BLM E1143A mutant (unknown origin) binding to DNA assessed as effect on unbound DNA
# RecQ-like DNA helicase BLM (Homo sapiens), P54132 [E1143A], sequence (P54132 whole entry E1143A): as the sequence (P54132 whole entry) above, with E1143A counted along it
# Procedure, shortened: (§4)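 Biotinylated forked DNA (50 nM) immobilised on streptavidin plates overnight at 4 °C. BLM or mutant (100 nM final) premixed with serially halved ligand in 3% BSA blocking buffer, ≤1% DMSO, 1 h on ice. Applied to the blocked plate for 1 h at 37 °C. Bound BLM detected with anti-BLM and HRP secondary, TMB, A450; Hill fit.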
# [7] = test system: HCT-116; assay: Chemosensitization activity in human HCT116 cells assessed as cisplatin-induced antiproliferative activity at 1.25 uM in presence of cisplatin and BLM siRNA after 24 hrs by MTT assay (reference value: 15.4%); type: functional, cell-based
# [8] = test system: HCT-116; assay: Induction of apoptosis in human HCT116 cells assessed as apoptotic cells at 2 uM after 48 hrs by Hoechst/propidium iodide-staining based flow cytometry (reference value: 1.09%); type: functional
# [9] = test system: HCT-116; assay: Chemosensitization activity in human HCT116 cells assessed as cisplatin-induced antiproliferative activity at 1.25 uM in presence of cisplatin after 24 hrs by MTT assay (reference value: 15.4%); type: functional
# [10] = target: T1, RecQ-like DNA helicase BLM; assay: Inhibition of BLM recruitment to DSB sites on HRR in human HCT116 cells at 0.5 to 1 uM after 48 hrs by ChIP assay; type: cell-based; procedure, shortened: as §3
# [11] = test system: HCT-116; assay: Induction of apoptosis in human HCT116 cells assessed as apoptotic cells after 48 hrs by Hoechst/propidium iodide-staining based flow cytometry; type: functional, cell-based
# [12] = test system: HCT-116; assay: Induction of apoptosis in human HCT116 cells assessed as increase in cleaved PARP expression at 2 uM after 48 hrs by Western blot analysis; type: functional, cell-based; procedure, shortened: as §2
# [13] = target: T1, RecQ-like DNA helicase BLM; assay: Inhibition of BLM recruitment to DSB sites on chromosomes in human HCT116 cells at 0.5 to 1 uM after 48 hrs by ChIP assay; type: cell-based; procedure, shortened: as §3
# [14] = target: T1, RecQ-like DNA helicase BLM; assay: Inhibition of His-tagged BLM (unknown origin) expressed in Escherichia coli BL21 (DE3) assessed as reduction in BLM helicase unwinding activity at 50 uM using 5'-biotin labeled forked-DNA as substrate after 1 hr by PAGE analysis; procedure, shortened: as §1
# [15] = target: T2, DNA repair protein RAD51 homolog 1 (Homo sapiens) (UniProt Q06609); assay: Induction of RAD51 (unknown origin) binding to ssDNA up to 1 uM […] by ELISA based DNA exchange activity assay
# T2 sequence (whole entry): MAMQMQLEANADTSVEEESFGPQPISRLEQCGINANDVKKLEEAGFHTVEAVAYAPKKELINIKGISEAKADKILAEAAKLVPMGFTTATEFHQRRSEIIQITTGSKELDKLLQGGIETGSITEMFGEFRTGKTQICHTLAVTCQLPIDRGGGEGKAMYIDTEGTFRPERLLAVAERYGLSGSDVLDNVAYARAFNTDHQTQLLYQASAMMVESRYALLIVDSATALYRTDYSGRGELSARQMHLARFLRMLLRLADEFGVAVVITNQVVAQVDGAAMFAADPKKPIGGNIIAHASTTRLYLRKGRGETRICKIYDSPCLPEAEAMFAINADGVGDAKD
# Procedure, shortened: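 Biotinylated duplex forked DNA (50 nM final) immobilised on streptavidin plates. BLM (10–1000 nM) preincubated 1 h at 37 °C with ligand series, then added with 250 nM RAD51 for 1 h at 37 °C, ELISA format. Bound RAD51 read at 450 nm as RAD51–ssDNA filament level.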
# [16] = target: T1, RecQ-like DNA helicase BLM; assay: Inhibition of BLM (unknown origin) assessed as increase in RAD51-ssDNA filaments up to 5 uM after 24 hrs by ELISA based DNA exchange activity assay
# [17] = target: T1, RecQ-like DNA helicase BLM; assay: Inhibition of BLM in human HCT116 cells assessed as induction of HRR up-regulation at 1 uM after 24 hrs by GFP-based flow cytometry relative to untreated control; type: cell-based
# Procedure, shortened: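 HCT116 cells (2×10^5) co-transfected with DR-GFP HRR reporter and I-SceI plasmid; 24 h later treated with 0–2 μM ligand (reference 0–50 μM); BLM siRNA knockdown where stated. GFP-positive cells counted by flow cytometry and normalised to untreated; triplicate, mean ± SD.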
# [18] = test system: RecQ-like DNA helicase BLM (Homo sapiens), P54132 [I1168A]; assay: Inhibition of His-tagged BLM I1168A mutant (unknown origin) binding to DNA assessed as effect on unbound DNA; procedure, shortened: as §4
# RecQ-like DNA helicase BLM (Homo sapiens), P54132 [I1168A], sequence (P54132 whole entry I1168A): as the sequence (P54132 whole entry) above, with I1168A counted along it
structure (smiles),measurement,setting,value
CCN(CC)CCCNc1cc2nc3n(c(=O)c2cc1F)CC/C3=C\c1ccc(C(C)C)cc1,inhibition,[1],Active
same,Activity,[2],Active
same,Kd,[3],5 µM
same,inhibition,[4],Active
same,inhibition,[5],Active
same,inhibition,[6],inactive
same,Activity,[7],Active
same,Activity,[8],71.59%
same,Activity,[9],71.2%
same,inhibition,[10],Active
same,Activity,[11],Dose-dependent effect
same,Activity,[12],Active
same,inhibition,[13],Active
same,inhibition,[14],Active
same,Activity,[15],inactive
same,inhibition,[16],Dose-dependent effect
same,fold change (FC),[17],< 3
same,inhibition,[18],inactive
